{
  "source": "ChEMBL document CHEMBL2010740",
  "about": "“Synthesis and evaluation of 2-amido-3-carboxamide thiophene CB₂ receptor agonists for pain management” (Bioorg Med Chem Lett, 2012)",
  "key": {"[1]": {"molecular_target": "T1, Cannabinoid receptor 2 (Homo sapiens, UniProt P34972)", "T1 sequence (P34972 whole entry)": "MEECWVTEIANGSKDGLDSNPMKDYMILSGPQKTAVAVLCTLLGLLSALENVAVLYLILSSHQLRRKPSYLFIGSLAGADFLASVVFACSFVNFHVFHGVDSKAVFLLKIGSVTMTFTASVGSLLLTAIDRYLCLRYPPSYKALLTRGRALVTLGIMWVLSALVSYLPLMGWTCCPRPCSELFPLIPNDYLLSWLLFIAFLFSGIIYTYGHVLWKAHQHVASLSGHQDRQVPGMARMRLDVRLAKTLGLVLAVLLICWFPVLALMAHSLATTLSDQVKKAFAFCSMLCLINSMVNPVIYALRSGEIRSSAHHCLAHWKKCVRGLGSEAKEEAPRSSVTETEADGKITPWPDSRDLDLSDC", "assay": "Agonist activity at human recombinant CB2 receptor expressed in HEK293 cells co-expressing chimeric Gaq/o protein by FLIPR assay", "assay_type": "functional, cell-based", "method_in_brief": "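FLIPR functional assay in HEK 293 cells stably co-expressing chimeric Gαq/o protein and the CB receptor. Net peak evoked response was compared with the peak response to CP-55,940.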"}, "[2]": {"system": "Rattus norvegicus", "assay": "Neurotoxicity in rat assessed as decrease in spontaneous locomotory activity at 10 umol/kg, ip after 30 mins", "assay_type": "toxicity, organism-based", "set-up": "scale not given: the % may be the effect or the level left", "settings": "in vivo, 0.5 h", "method_in_brief": "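Spontaneous horizontal locomotor activity in rats. Compound was given intraperitoneally 30 min before testing.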"}, "[3]": {"assay": "Half life in rat at 10 umol/kg, po", "assay_type": "ADME, organism-based", "settings": "in vivo"}, "[4]": {"assay": "Plasma protein binding in human", "assay_type": "ADME, cell-free", "settings": "read-out: PPB (converted)"}, "[5]": {"system": "Rattus norvegicus", "assay": "Analgesic activity in rat spinal nerve ligation model of neuropathic pain assessed as […] at 30 umol/kg, ip administered 2 weeks post-surgery measured after 30 mins", "assay_type": "functional", "set-up": "scale not given: the % may be the effect or the level left", "method_in_brief": "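Rat spinal nerve ligation (Chung) neuropathic pain model. Dosing was intraperitoneal, two weeks after surgery and 30 min before testing. Read-out was mechanical allodynia (paw withdrawal threshold), given as a dose–response.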"}, "[6]": {"system": "Rattus norvegicus", "assay": "Analgesic activity in rat chronic constriction injury model of neuropathic pain assessed as reduction in mechanical allodynia at 3 umol/kg, ip administered 2 weeks post-surgery measured after 30 mins", "assay_type": "functional", "set-up": "scale not given: the % may be the effect or the level left"}, "[7]": {"system": "Rattus norvegicus", "assay": "Analgesic activity in rat incision model of post-operative pain assessed as reduction in paw withdrawal latency at 10 umol/kg, ip administered 90 mins post-surgical incision measured after 30 mins", "assay_type": "functional", "set-up": "scale not given: the % may be the effect or the level left"}, "[8]": {"system": "Rattus norvegicus", "assay": "Analgesic activity in rat complete Freund's adjuvant model of chronic inflammatory pain assessed as latency in paw withdrawal at 30 umol/kg, po administered 48 hrs after CFA-challenge measured after 60 mins", "assay_type": "functional"}, "[9]": {"assay": "Metabolic stability in human microsomes assessed as compound remaining after 30 mins", "assay_type": "ADME, Microsome", "settings": "read-out: Stability", "method_in_brief": "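Metabolic stability: compound incubated with human or rat liver microsomes. Percent parent remaining was measured after 30 min.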"}, "[10]": {"system": "Rattus norvegicus", "assay": "Analgesic activity in po dosed rat complete Freund's adjuvant model of chronic inflammatory pain assessed as latency in paw withdrawal administered 48 hrs after CFA-challenge measured after 60 mins", "assay_type": "functional, organism-based"}, "[11]": {"system": "Rattus norvegicus", "assay": "Analgesic activity in rat chronic constriction injury model of neuropathic pain assessed as reduction in mechanical allodynia at 10 umol/kg, ip administered 2 weeks post-surgery measured after 30 mins", "assay_type": "functional", "set-up": "scale not given: the % may be the effect or the level left"}, "[12]": {"assay": "Cmax in rat at 10 umol/kg, po", "assay_type": "ADME, organism-based", "set-up": "dose 10 umol/kg, route oral", "settings": "in vivo"}, "[13]": {"assay": "Volume of distribution during terminal phase in rat at 3 umol/kg, iv", "assay_type": "ADME, organism-based", "settings": "in vivo, read-out: Vbeta"}, "[14]": {"assay": "Tmax in rat at 10 umol/kg, ip", "assay_type": "ADME, organism-based", "settings": "in vivo"}, "[15]": {"molecular_target": "T2, Cannabinoid receptor 2 (Rattus norvegicus) (UniProt Q9QZN9)", "T2 sequence (whole entry)": "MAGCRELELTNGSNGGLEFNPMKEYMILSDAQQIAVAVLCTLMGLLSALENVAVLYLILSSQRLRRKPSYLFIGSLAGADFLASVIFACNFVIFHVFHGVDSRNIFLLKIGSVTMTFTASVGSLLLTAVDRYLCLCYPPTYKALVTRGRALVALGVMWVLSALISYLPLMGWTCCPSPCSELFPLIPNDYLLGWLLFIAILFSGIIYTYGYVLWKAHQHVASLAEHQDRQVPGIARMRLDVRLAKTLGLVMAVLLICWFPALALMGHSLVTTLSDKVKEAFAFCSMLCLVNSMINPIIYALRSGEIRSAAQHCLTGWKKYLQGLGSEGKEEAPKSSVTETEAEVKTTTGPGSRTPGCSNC", "assay": "Agonist activity at rat recombinant CB2 receptor expressed in HEK293 cells assessed as inhibition of forskolin-induced cAMP production after 20 mins by ELISA relative to CP55940", "assay_type": "functional, cell-based", "method_in_brief": "(§1)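 cAMP assay in HEK 293 cells stably expressing the relevant CB receptor, with a fixed concentration of forskolin. cAMP was quantified by ELISA. Activation is given as percent of the CP-55,940 control response.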"}, "[16]": {"system": "Rattus norvegicus", "assay": "Analgesic activity in rat complete Freund's adjuvant model of chronic inflammatory pain assessed as reduction in thermal hyperalgesia at 10 umol/kg, ip administered 48 hrs after CFA-challenge measured after 60 mins", "assay_type": "functional", "set-up": "scale not given: the % may be the effect or the level left"}, "[17]": {"assay": "Oral bioavailability in rat at 10 umol/kg", "assay_type": "ADME, organism-based", "settings": "in vivo"}, "[18]": {"molecular_target": "T3, Cannabinoid receptor 2 (Rattus norvegicus, UniProt Q9QZN9)", "T3 sequence (Q9QZN9 whole entry)": "T2 sequence (whole entry)", "assay": "Agonist activity at rat recombinant CB2 receptor expressed in HEK293 cells assessed as inhibition of forskolin-induced cAMP production after 20 mins by ELISA", "assay_type": "functional, cell-based", "method_in_brief": "as §1"}, "[19]": {"assay": "Oral bioavailability in rat at 10 umol/kg, ip", "assay_type": "ADME, organism-based", "settings": "in vivo, intraperitoneal"}, "[20]": {"assay": "Half life in rat at 10 umol/kg, ip", "assay_type": "ADME, organism-based", "settings": "in vivo"}, "[21]": {"system": "Rattus norvegicus", "assay": "Analgesic activity in rat complete Freund's adjuvant model of chronic inflammatory pain assessed as reduction in thermal hyperalgesia at 3 umol/kg, ip administered 48 hrs after CFA-challenge measured after 60 mins", "assay_type": "functional, organism-based"}, "[22]": {"system": "Rattus norvegicus", "assay": "Analgesic activity in rat chronic constriction injury model of neuropathic pain assessed as reduction in mechanical allodynia at 30 umol/kg, ip administered 2 weeks post-surgery measured after 30 mins", "assay_type": "functional", "set-up": "scale not given: the % may be the effect or the level left"}, "[23]": {"assay": "AUC in rat at 10 umol/kg, po", "assay_type": "ADME, organism-based", "settings": "plasma"}, "[24]": {"molecular_target": "T1, Cannabinoid receptor 2", "assay": "Displacement of [3H]CP-55940 from human recombinant CB2 receptor expressed in HEK293 cells after 90 mins", "assay_type": "cell-based", "method_in_brief": "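Competitive binding: [³H]CP-55,940 displaced from membranes of HEK 293 cells stably transfected with human or rat CB₂, or CHO cells stably transfected with human or rat CB₁. Reported as pKi. Determinations >2 (duplicate of duplicate).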"}, "[25]": {"assay": "Plasma protein binding in rat", "assay_type": "ADME, cell-free", "settings": "read-out: PPB (converted)"}, "[26]": {"molecular_target": "Cannabinoid receptor 1 (Homo sapiens, UniProt P21554)", "sequence (P21554 whole entry)": "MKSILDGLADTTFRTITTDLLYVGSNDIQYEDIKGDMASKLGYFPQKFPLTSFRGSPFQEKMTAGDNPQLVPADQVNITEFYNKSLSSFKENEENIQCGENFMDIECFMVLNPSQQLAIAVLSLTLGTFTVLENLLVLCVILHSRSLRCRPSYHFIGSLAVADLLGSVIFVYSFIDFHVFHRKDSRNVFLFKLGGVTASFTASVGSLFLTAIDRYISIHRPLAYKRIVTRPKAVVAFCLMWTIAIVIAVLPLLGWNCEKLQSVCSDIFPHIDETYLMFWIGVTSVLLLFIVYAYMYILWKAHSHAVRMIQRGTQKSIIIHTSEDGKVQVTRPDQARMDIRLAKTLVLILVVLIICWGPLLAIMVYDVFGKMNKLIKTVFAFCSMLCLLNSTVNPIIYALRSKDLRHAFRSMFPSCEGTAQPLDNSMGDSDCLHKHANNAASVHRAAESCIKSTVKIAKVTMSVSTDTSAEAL", "assay": "Agonist activity at human recombinant CB1 receptor expressed in HEK293 cells assessed as inhibition of forskolin-induced cAMP production after 20 mins by ELISA", "assay_type": "functional, cell-based", "method_in_brief": "as §1"}},
  "note": "pIC50, pKi: −log10 of the molar value. Calls of active or inactive are those of the source.",
  "data": [
    {"smiles": "CCCNC(=O)c1c(NC(=O)C23CC4CC(CC2C4)C3)sc2c1CCOC2", "values": [
      {"measurement": "pIC50", "setting": "[1]", "result": 7.15},
      {"measurement": "Activity", "setting": "[2]", "result": 18, "unit": "%"},
      {"measurement": "half-life", "setting": "[3]", "result": 1.6, "unit": "h"},
      {"measurement": "fraction unbound", "setting": "[4]", "result": 0.02},
      {"measurement": "Activity", "setting": "[5]", "result": 60, "unit": "%"},
      {"measurement": "Activity", "setting": "[6]", "result": 22, "unit": "%"},
      {"measurement": "Activity", "setting": "[7]", "result": 45, "unit": "%"},
      {"measurement": "Activity", "setting": "[8]", "result": 24, "unit": "%"},
      {"measurement": "remaining at 0.5 h", "setting": "[9]", "result": 9, "unit": "%"},
      {"measurement": "Activity", "setting": "[10]", "result": "Dose-dependent effect"},
      {"measurement": "Activity", "setting": "[11]", "result": 55, "unit": "%"},
      {"measurement": "Cmax", "setting": "[12]", "result": 39, "unit": "ng/mL"},
      {"measurement": "Vd", "setting": "[13]", "result": 8.7, "unit": "L/kg"},
      {"measurement": "Tmax", "setting": "[14]", "result": 0.6, "unit": "h"},
      {"measurement": "Imax", "setting": "[15]", "result": 72, "unit": "%"},
      {"measurement": "Activity", "setting": "[16]", "result": 74, "unit": "%"},
      {"measurement": "bioavailability", "setting": "[17]", "result": 11, "unit": "%"},
      {"measurement": "pIC50", "setting": "[18]", "result": 8.03},
      {"measurement": "bioavailability", "setting": "[19]", "result": 96, "unit": "%"},
      {"measurement": "half-life", "setting": "[20]", "result": 6.7, "unit": "h"},
      {"measurement": "Activity", "setting": "[21]", "result": "Active"},
      {"measurement": "Activity", "setting": "[22]", "result": 74, "unit": "%"},
      {"measurement": "AUC", "setting": "[23]", "result": 123, "unit": "ng·h/mL"},
      {"measurement": "pKi", "setting": "[24]", "result": 7.68},
      {"measurement": "fraction unbound", "setting": "[25]", "result": 0.03},
      {"measurement": "pIC50", "setting": "[26]", "result": 5.46}
    ]}
  ]
}
